From ChEMBL document CHEMBL4014332, “Multitargeted Imidazoles: Potential Therapeutic Leads for Alzheimer's and Other Neurodegenerative Diseases” (J Med Chem, 2017)

Assays:
Rattus norvegicus = species: Rattus norvegicus; assay: Inhibition of 5-LOX-mediated LTB4 production in arachidonic acid-stimulated RBL1 cells at 10 uM preincubated for 2 hrs followed by A23187 induction for 15 mins by LC/MS/MS analysis relative to control
In short: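 RBL-1 cells grown in RPMI/10% FBS, plated 9 × 10⁵ cells/well, held 2 h at 37 °C, then given compound for 2 h (screen at 10 μM, then concentration–response in triplicate). Stimulation was 12 μM A23187 for 15 min. Supernatants were extracted with MeOH/0.01% BHT and LTB₄ quantified by UPLC-MS/MS in negative ion mode.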

[1] = Change in total alpha-tubulin levels in human QBI293 cells at 1 uM after 4 hrs by ELISA relative to control; conditions: qbi293, 4 h

Compound	inhibition (Rattus norvegicus)	Activity [1]	FC [1]
Fc1cccc(F)c1-c1cncn1-c1ccccc1Cl	< 10%	Non-Toxic	
Cc1nc(Cl)n(-c2ccc(Cl)cc2)c1-c1c(F)cccc1F	42%	Non-Toxic	
Fc1ccc(Cl)c(F)c1-c1cnc(Cl)n1-c1ccc(Cl)cc1	88%		0.8
Fc1ccc(-c2cnc(Cl)n2-c2ccc(Cl)cc2)cc1	57%	Non-Toxic	
Fc1ccc(F)c(-c2cncn2-c2ccc(OC(F)(F)F)cc2)c1F	52%		1.2
Fc1cccc(F)c1-c1c(Cl)ncn1-c1ccccc1Cl	56%	Non-Toxic	
COc1ccc(-c2c(Cl)ncn2-c2ccc(Cl)cc2)cc1	< 10%	Non-Toxic	
Fc1cccc(F)c1-c1cnc(Cl)n1-c1ccc(OC(F)(F)F)cc1	61%	Non-Toxic	
Fc1cccc(F)c1-c1c(Cl)nc(Cl)n1-c1ccc(Cl)cc1	90%	Non-Toxic	
COc1ccc(F)c(-c2c(Cl)ncn2-c2ccc(Cl)cc2)c1F	91%		0.8
Fc1cccc(F)c1-c1c(Cl)ncn1-c1ccc(OC(F)(F)F)cc1	78%	Non-Toxic	
Fc1cccc(F)c1-c1cnc(Cl)n1-c1ccccc1Cl	38%	Non-Toxic	
Clc1ccc(-n2c(Cl)nc(Cl)c2-c2ccccc2)cc1	< 10%	Non-Toxic	
Cc1ncn(-c2ccc(Cl)cc2)c1-c1c(F)cccc1F	44%	Non-Toxic	
Fc1cc(F)c(-c2c(Cl)ncn2-c2ccc(Cl)cc2)c(F)c1	46%	Non-Toxic	
Fc1cc(F)c(-c2c(Cl)ncn2-c2ccc(Cl)nc2)c(F)c1	< 10%		0.8
Clc1ccc(-n2c(-c3ccccc3)cnc2Cl)cc1	52%		1.2
Fc1cccc(F)c1-c1c(Cl)nc(Cl)n1-c1ccc(OC(F)(F)F)cc1	81%	Non-Toxic	
Cc1nc(Cl)n(-c2ccc(Cl)cc2)c1-c1c(F)ccc(Cl)c1F	54%		0.5
Fc1ccc(F)c(-c2c(Cl)ncn2-c2ccc(Cl)cc2)c1	69%	Non-Toxic	
Fc1ccc(-c2c(Cl)ncn2-c2ccc(Cl)cc2)cc1	59%	Non-Toxic	
Cc1nc(C)n(-c2ccc(Cl)cc2)c1-c1c(F)ccc(Cl)c1F	51%	Non-Toxic	
COc1ccc(F)c(-c2cnc(Cl)n2-c2ccc(Cl)cc2)c1F	68%		0.6
Fc1cccc(F)c1-c1cncn1-c1ccc(OC(F)(F)F)cc1	55%	Non-Toxic	
Fc1cc(F)c(-c2cnc(Cl)n2-c2ccc(Cl)cc2)c(F)c1	61%	Non-Toxic	

Compound	inhibition (Rattus norvegicus)	Activity [1]	FC [1]
Fc1cc(-n2c(-c3c(F)ccc(F)c3F)cnc2Cl)ccc1Cl	58%	Non-Toxic	
Fc1cc(Cl)ccc1-n1c(-c2c(F)cccc2F)cnc1Cl	49%	Non-Toxic	
Fc1ccc(F)c(-c2cnc(Cl)n2-c2ccc(Cl)cc2)c1F	24%	Non-Toxic	
Fc1ccc(F)c(-c2cnc(Cl)n2-c2ccc(OC(F)(F)F)cc2)c1F	80%	Non-Toxic	
Clc1ccc(-n2cncc2-c2ccccc2)cc1	16%	Non-Toxic	
Cc1cc(F)c(-c2cncn2-c2ccc(Cl)cc2)c(F)c1	84%	Non-Toxic	
Fc1cc(F)c(-c2cncn2-c2ccc(Cl)cc2)c(F)c1	24%	Non-Toxic	
Fc1ccc(F)c(-c2c(Cl)nc(Cl)n2-c2ccc(OC(F)(F)F)cc2)c1F	56%	Non-Toxic	
Fc1cc(Cl)ccc1-n1cnc(Cl)c1-c1c(F)cccc1F	14%	Non-Toxic	
Cc1nc(Cl)c(-c2c(F)cc(F)cc2F)n1-c1ccc(Cl)nc1	26%	Non-Toxic	
Cc1ncc(-c2c(F)ccc(F)c2F)n1-c1ccc(Cl)cc1	45%		0.9
CC(C)Cc1ccc(C(C)C(=O)O)cc1 (stereo not drawn) [IBUPROFEN]	< 10%	Non-Toxic	
Cc1ccc(F)c(-c2c(Cl)ncn2-c2ccc(Cl)cc2)c1F	78%		0.8
Fc1cccc(F)c1-c1cncn1-c1ccccc1	< 10%	Non-Toxic	
Cc1nc(Cl)n(-c2ccc(Cl)cc2)c1-c1c(F)ccc(F)c1F	58%	Non-Toxic	
Cc1cc(F)c(-c2c(Cl)nc(Cl)n2-c2ccc(Cl)cc2)c(F)c1	63%		0.7
Cc1cc(F)c(-c2cnc(Cl)n2-c2ccc(Cl)cc2)c(F)c1	73%	Non-Toxic	
COc1ccc(F)c(-c2cncn2-c2ccc(Cl)cc2)c1F	78%	Non-Toxic	
COc1ccc(-c2cncn2-c2ccc(Cl)cc2)cc1	< 10%	Non-Toxic	
Fc1cc(F)c(-c2c(Cl)nc(Cl)n2-c2ccc(Cl)cc2)c(F)c1	48%	Non-Toxic	
Cc1nc(Cl)c(-c2c(F)cc(F)cc2F)n1-c1ccc(Cl)cc1	< 10%	Non-Toxic	
Fc1ccc(F)c(-c2c(Cl)ncn2-c2ccc(OC(F)(F)F)cc2)c1F	85%	Non-Toxic	
COc1ccc(-n2cncc2-c2c(F)cc(F)cc2F)cc1	25%	Non-Toxic	
Fc1cccc(F)c1-c1c(Cl)nc(Cl)n1-c1ccccc1Cl	21%	Non-Toxic	
